Compound activity: PubChem BioAssay, several laboratories
The list is not random: actives were taken first. Their share in the collection is about 2.1%.
m5-HT2A agonist: agonists of mouse serotonin 5-HT2A receptor (HTR2A). P35363. CHO-K1 mHTR2A beta-arrestin complementation, luminescence; percent of 30 µM serotonin response. activation, % at 7.6 µM. 0.66% of 360,000 active;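 active means activation above a run cutoff, the mean activation of all tested compounds plus 3 SD, cut at about 14% in these data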;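 further: 0% = plate median of compound wells and 100% = 30 µM serotonin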
CCR6 antag: CCR6 (human) receptor antagonism; 0.49% of 340,000 active; CHO-K1 CCR6 PathHunter beta-arrestin, luminescence, CCL20-stimulated; inhibition, % at 20 µM; P51684;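 active means compounds whose inhibition of the agonist-driven luminescence signal at 20 µM reaches about 50%, limit read from the data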;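 further: cells stimulated with CCL20 at 14 nM final; plate controls were DMSO with CCL20 for no effect and DMSO without agonist for full effect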
Target sequence (P51684 whole entry, looked up): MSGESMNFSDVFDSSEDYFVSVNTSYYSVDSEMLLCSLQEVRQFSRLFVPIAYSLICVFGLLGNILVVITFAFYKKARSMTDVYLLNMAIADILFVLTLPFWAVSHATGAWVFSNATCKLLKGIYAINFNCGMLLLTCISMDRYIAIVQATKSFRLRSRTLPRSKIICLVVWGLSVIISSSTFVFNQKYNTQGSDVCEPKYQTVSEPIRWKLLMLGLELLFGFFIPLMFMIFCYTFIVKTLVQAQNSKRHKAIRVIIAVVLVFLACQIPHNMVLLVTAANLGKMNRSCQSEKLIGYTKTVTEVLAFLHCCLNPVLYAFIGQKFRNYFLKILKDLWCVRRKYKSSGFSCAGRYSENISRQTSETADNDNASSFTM
CXCR6 block: blocks human CXCR6 beta-arrestin recruitment. O00574. CHO-K1 PathHunter CXCR6 beta-arrestin, luminescence. inhibition, % at 20 µM. 0.36% of 360,000 active. AID 602244; in the data active means inhibition above about 34%, passing the limit was not always enough;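 further: antagonist mode with CXCL16 agonist at 10 nM final; 0% = 10 nM CXCL16 with DMSO and 100% = unstimulated wells without agonist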
Target sequence (O00574 whole entry, looked up): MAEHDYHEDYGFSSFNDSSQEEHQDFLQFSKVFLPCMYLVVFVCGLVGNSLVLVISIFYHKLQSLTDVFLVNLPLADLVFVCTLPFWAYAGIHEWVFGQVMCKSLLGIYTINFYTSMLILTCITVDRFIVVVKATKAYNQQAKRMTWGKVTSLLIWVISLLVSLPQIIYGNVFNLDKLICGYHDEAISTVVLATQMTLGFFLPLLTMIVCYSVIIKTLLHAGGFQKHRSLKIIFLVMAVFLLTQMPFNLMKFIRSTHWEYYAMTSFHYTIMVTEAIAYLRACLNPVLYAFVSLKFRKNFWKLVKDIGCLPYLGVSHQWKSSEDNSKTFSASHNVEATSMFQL
APJ ag: APJ receptor agonism; P35414; CHO-K1 APJ PathHunter beta-arrestin, luminescence; 0% DMSO wells, 100% apelin; activation, % at 20 µM; AID 2520; 0.11% of 330,000 active;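 active means activation more than six SD over the plate average, tested at 20 µM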;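 further: 0% = DMSO alone and 100% = apelin-13 at 10 nM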
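assay system = CHO-K1 APJ beta-arrestin complementation cell line | input = cell density 1000 per well | dosing = compound 20 µM once, DMSO 1% | timing = compound 90 min 25 °C, reagent 1 h | measured by = luminescence from split beta-galactosidase complementation, Galacton Star/Emerald II substrate | read-out basis = APJ agonist activity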
EBI2 block: EBI2 (human) antagonism | inhibition, % at 5 µM | 0.81% of 360,000 active | P32249 | EBI2 beta-arrestin recruitment, luminescence, 7a,25-OHC stimulated; in the data active means inhibition above about 38%;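 further: enzyme fragment complementation signal reports receptor beta-arrestin coupling in cells; 0% = agonist plus DMSO wells and 100% = wells without agonist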
APJ antagonist: APJ receptor antagonism | P35414 | CHO-K1 APJ beta-arrestin complementation, luminescence | inhibition, % at 20 µM | 0.32% of 330,000 active | AID 2521;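 active means inhibition above about 40% at 20 µM, limit read from the data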;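 further: cells challenged with 10 nM apelin-13 agonist together with compound; plate controls were apelin-13 plus DMSO wells for no effect and DMSO wells lacking apelin-13 for full effect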
CXCR6 antag conf: CXCR6 antagonism confirmation, single concentration; shares compounds with CXCR6 block; CHO-K1 CXCR6 PathHunter beta-arrestin, luminescence; inhibition, % at 20 µM; 65% of 700 active;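 active means mean inhibition over four retests above 40%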;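 further: receptor stimulated with 10 nM CXCL16 agonist; beta-galactosidase fragment complementation upon beta-arrestin recruitment to receptor; plate controls were CXCL16 plus DMSO for no effect and DMSO without CXCL16 for full effect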
MOR ag counter: OPRM1 agonism in mouse HTR2A counterscreen. U2OS OPRM1 beta-arrestin PathHunter, luminescence; DMSO 0%, DAMGO 9.3 µM 100%. shares compounds with m5-HT2A agonist. activation, % at 9.3 µM. 5.3% of 2,300 active;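 active means mean activation above the mean of DMSO-only wells plus 3 SD, cut at about 0.5% in these data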
m5-HT2A ag conf: mouse HTR2A agonism confirmed; shares compounds with m5-HT2A agonist; CHO-K1 PathHunter beta-arrestin recruitment, luminescence; DMSO 0%, 30 µM serotonin 100%; activation, % at 7.6 µM; 19% of 2,300 active;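 active means mean activation across triplicates above the hit threshold derived in the original primary screen, cut at about 15% in these data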
EBI2 conf: confirmation of human EBI2 receptor antagonists. 29% of 2,400 active. inhibition, % at 5 µM. shares compounds with EBI2 block. EBI2 beta-arrestin luminescence, 7a,25-OHC antagonism;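 active means inhibition of at least 50%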
EBI2 ag: counter-screen for EBI2 antagonists: EBI2 agonist activity; shares compounds with EBI2 block; activation, % at 5 µM; 2,400 tested, under 10 active; AID 652000; EBI2-expressing cells, agonist mode, luminescence, 60 min; 0% vehicle, 100% 7α,25-dihydroxycholesterol control;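 active means activation of at least 50%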
bGal cs: beta-galactosidase inhibition counter-screen. shares compounds with EBI2 block. purified beta-galactosidase, luminescent Galacton Star, 15 min. inhibition, % at 5 µM. 1% of 2,400 active. AID 652176;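 active means replicate-average signal at least 3 plate SD below neutral wells, shown as high inhibition, flagging enzyme-inhibiting false positives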;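 further: 0% = DMSO wells with enzyme and 100% = wells lacking enzyme; higher means stronger loss of beta-gal luminescence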
Active calls of the source: *; · = no result shown.

SMILES | m5-HT2A agonist | CCR6 antag | CXCR6 block | APJ ag | EBI2 block | APJ antagonist | CXCR6 antag conf | others
O=C(Nc1ccccc1)c1ccc(Nc2c([N+](=O)[O-])cc([N+](=O)[O-])c3ccccc23)cc1 | 4 | 84* | 56* | -10 | 49* | 75* | 67* | EBI2 conf=47;EBI2 ag=-1;bGal cs=23
Fc1ccc(Sc2nc(-c3ccccc3)nnc2C(F)(F)F)cc1 | 5 | 50* | 45* | -6 | 22 | 34 | 63*
O=C(Nc1cccc(F)c1)C1CCN(C(=O)NCc2ccccc2)CC1 | -3 | 13 | 3 | -2 | 4 | 4 | ·
Cc1ccc(-n2c(N)c(C(N)=O)sc2=S)cc1 | 19* | 12 | -4 | -4 | -7 | 22 | · | MOR ag counter=-1;m5-HT2A ag conf=-5
COc1ccc(CCNC(=O)C(=O)NCC2CCCN2S(=O)(=O)c2ccccc2)cc1 (stereo unspecified) | 16* | 2 | -1 | 3 | -17 | -36 | · | MOR ag counter=0;m5-HT2A ag conf=0
CC1(C(=O)NS(=O)(=O)c2ccc(Cl)cc2)CCN1C(=O)C1(c2ccc(Cl)cc2)CC1 (stereo unspecified) | 15* | · | -2 | · | 4 | · | · | MOR ag counter=-1;m5-HT2A ag conf=-1
O=C(Nc1ccccc1C(F)(F)F)c1ccc(F)c(S(=O)(=O)N2CCOCC2)c1 | -1 | 0 | 2 | 1 | -9 | 19 | ·
Cc1cc(-c2onc(C)c2C(N)=O)no1 | 2 | 0 | -4 | -2 | -10 | 3 | ·
COc1cc(N)c(C(=O)c2nccc3cc(OC)c(OC)cc23)cc1OC | 2 | 1 | 8 | 0 | 8 | -9 | ·
O=C(Nc1ccc(-c2csnn2)cc1)C(Cl)(Cl)Cl | 2 | -1 | -9 | 5 | -3 | -26 | ·
COc1ccc(C(=O)N/N=C/c2ccc(OC)c(COc3ccccc3)c2)cc1 | -5 | 3 | 0 | 1 | 19 | -45 | ·
CC(O)CNCc1ccc(Cl)cc1Cl (stereo unspecified) | 2 | 22 | 7 | -1 | 14 | 4 | ·
O=C(O)CCC(=O)Nc1nc2ccccc2s1 | 1 | -24 | 1 | -3 | -4 | 9 | ·
CC(C)(C)c1ccc(C(=O)/C(C#N)=C/c2cccs2)cc1 | 2 | 19 | 10 | 0 | 7 | -2 | ·
O=C(O)c1cccnc1Sc1ccccc1 | 3 | 6 | 0 | -2 | -2 | 11 | ·
CC(C)OC(=O)c1cn(-c2ccccc2)nc1-c1ccco1 | 1 | 30 | 3 | 0 | 9 | 19 | ·
Cc1nn(-c2nc3ccccc3[nH]2)c(N)c1-c1ccccc1 | -1 | · | 49* | -7 | 11 | 19 | 53*
Cc1c(-c2ccccc2)[nH]n2c(=O)c3c(nc12)CCCC3 | 44* | -2 | -4 | -1 | -4 | 0 | · | MOR ag counter=-1;m5-HT2A ag conf=15*
Cc1cc(C)nc(N/N=C/C2=C(O)CC(c3ccc(F)cc3)CC2=O)n1 (stereo unspecified) | -17 | 78* | 60* | -13 | 57* | 23 | 26 | EBI2 conf=67*;EBI2 ag=-5;bGal cs=-5
Cc1noc(C)c1CSCC(=O)N(C)CC(=O)Nc1ccccc1Cl | 14* | -9 | 2 | 0 | -6 | -5 | · | MOR ag counter=-1;m5-HT2A ag conf=-2
COc1ccc2nc(C)cc(Nc3ccc(C)cc3)c2c1 | 2 | 12 | 58* | -2 | 16 | 4 | 1
Cc1cccc(NC(=S)N/N=C/c2ccc([N+](=O)[O-])s2)c1 | -4 | · | 56* | -5 | 32 | 18 | 53*
COc1ccc(-c2c(C(=O)c3ccccc3)[nH]c(N)c2C(=O)c2ccc(Br)cc2)cc1OC | -18 | · | 61* | · | 42* | · | 65* | EBI2 conf=41;EBI2 ag=-2;bGal cs=0
CC(SC(=S)N(C)Cc1cccs1)C(=O)O (stereo unspecified) | 1 | 10 | -4 | 3 | -1 | 1 | ·
CC(C)CN1C(=O)C(=Nc2cccnc2)c2ccccc21 | -5 | 37 | 43* | -10 | 9 | 33 | 37
SMILES | m5-HT2A agonist | CCR6 antag | CXCR6 block | APJ ag | EBI2 block | APJ antagonist | CXCR6 antag conf | others
CN1CCN(c2ncnc3c2ncn3[C@H]2CN(Cc3ccncc3)C[C@@H](CO)O2)CC1 | 15* | · | 0 | · | -6 | · | · | m5-HT2A ag conf=-6
COn1c(-c2ccccc2)nc2c1CCc1c-2no[n+]1[O-] | 0 | 2 | 5 | 1 | -8 | 1 | ·
Cc1ccc(NC(=O)CN(Cc2ccco2)Cc2ccccc2O)cc1C | -5 | 18 | 8 | 0 | 20 | 9 | ·
COc1ccc(C(=O)Nc2ccccc2C(=O)N/N=C/c2ccncc2)cc1OC | 8 | -6 | 5 | 3 | -13 | 8 | ·
O=C(C[C@H]1C/C=C\C[C@H](NC(=O)OCC2c3ccccc3-c3ccccc32)C(=O)OC[C@@H]2CCCN2C1=O)N[C@H](CO)Cc1ccccc1 | -5 | -13 | -20 | 0 | -7 | -5 | ·
O=Cc1s/c(=N\S(=O)(=O)c2ccccc2)n(CCCCl)c1Cl | 1 | 105* | 98* | · | 22 | · | 104*
CCOC(=O)C1CCN(Cc2cnc(Oc3ccc(C(C)(C)C)cc3)s2)CC1 | 19* | 4 | 1 | 1 | -14 | -5 | · | MOR ag counter=0;m5-HT2A ag conf=39*
COc1cc(S(=O)(=O)NCc2ccccc2)ccc1-n1cnnn1 | 4 | -2 | -2 | 4 | 3 | 6 | ·
CCOc1ccc(N/C=C\C(=O)c2ccc3c(c2)OCO3)cc1 | 1 | 3 | 0 | 0 | 2 | 24 | ·
